Screening results as filed in PubChem.
Hits are enriched below; roughly 3% of the tested compounds scored in any of these assays.
NR3A LBD binder – binders of NR3A ligand-binding domain, primary screen, biophysical, differential scanning fluorimetry, uHTS | Glutamate receptor ionotropic, NMDA 3A (GRIN3A) ligand-binding domain | NR3A LBD differential scanning fluorimetry, Tm shift; 0% = protein alone, 100% = glycine-bound protein | Tm shift relative to glycine control, % at 25 µM | 2.5% of 340,000 active | AID 1259313, 2017;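 active = melting temperature shift of at least 10% of the positive control shift, at one fixed dose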
Lipid droplet – inhibitors of hepatocyte lipid droplet formation, primary screen, imaging, high-throughput imaging, BODIPY stain. AML12 mouse hepatocytes, oleate lipid droplets. inhibition, % at 6.5 µM. 0.4% of 240,000 active;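 active = lipid droplet intensity inhibited by at least 50%, with more than 500 cells counted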
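material = mouse AML12 hepatocyte cell line, fixed after treatment | also added = 100 µM oleic acid challenge | doses = compound at 6.5 µM only | schedule = overnight exposure | technique = Image-based BODIPY and DAPI two-channel analysis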
aDG glyco act – activators of alpha-DG glycosylation, primary screen, uHTS, Pro5-aDG cells, AlphaScreen; alpha-DG glycosylation AlphaScreen (IIH6); 0% Pro5, 100% B10-LARGE cell signal; activation, % at 10 µM; 0.22% of 360,000 active;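 active = activation of at least 8% versus controls, or a plate z-score of at least 8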;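 note: Pro5 are CHO cells carrying HIG-tagged alpha-DG that lacks glycosylation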
NPR2 activator – human GC-B receptor activators, primary screen, HEK293 GC-B cells, cGMP TR-FRET, EC30 CNP | Atrial natriuretic peptide receptor 2 (Homo sapiens), P20594 | activation, % at 10 µM | 0.11% of 370,000 active | 0% at EC30 CNP, 100% saturating CNP | AID 1920062, 2024;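 active = activation at 10 µM reaching about 35% in either raw or pattern-adjusted values, limit read from the data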
GASC-1 inh – inhibitors of GASC-1 histone demethylase, primary screen, biochemical, fluorescence, DELFIA europium; inhibition, % at 2.35 µM; GST-JMJD2C(1-420) H3K9me3 demethylation; 0.069% of 330,000 active; Lysine-specific demethylase 4C (Homo sapiens), Q9H3R0;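 active = more than half of a compound's replicate wells show inhibition beyond 50%, single wells judged on their own value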;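 note: signal counts dimethyl H3K9 product captured on neutravidin plate; 0% = median of DMSO wells and 100% = 0.3 times that DMSO median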
Target sequence (Q9H3R0 1-420 limits assumed): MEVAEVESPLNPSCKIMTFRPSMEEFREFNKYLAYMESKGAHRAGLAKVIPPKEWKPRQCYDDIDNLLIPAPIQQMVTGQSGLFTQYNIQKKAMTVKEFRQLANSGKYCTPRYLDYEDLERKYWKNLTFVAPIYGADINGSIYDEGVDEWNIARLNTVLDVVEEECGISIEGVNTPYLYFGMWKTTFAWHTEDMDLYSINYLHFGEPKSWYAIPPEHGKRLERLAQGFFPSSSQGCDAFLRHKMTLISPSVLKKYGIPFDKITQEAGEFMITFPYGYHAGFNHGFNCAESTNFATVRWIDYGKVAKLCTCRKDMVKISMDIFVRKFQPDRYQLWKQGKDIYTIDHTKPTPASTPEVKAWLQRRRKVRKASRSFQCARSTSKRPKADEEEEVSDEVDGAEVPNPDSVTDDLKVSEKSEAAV
GC-A act – GC-A stimulated cGMP production enhancers – HEK293 GC-A cells, cGMP TR-FRET, EC30 ANP, primary screen | Atrial natriuretic peptide receptor 1 (Homo sapiens), P16066 | 0% at EC30 ANP, 100% saturating ANP | activation, % at 10 µM | 0.14% of 370,000 active | AID 1671463, 2021; in the data active = activation above about 40%
The depositor's hits bear a star.

What do the screens show for `O=c1ccc2nc3ccccc3sc-2c1`?
aDG glyco act: 2; NPR2 activator: -13; GC-A act: -13

What do the screens show for `COc1cccc(OCCOc2ccc(/C=C3/SC(=S)NC3=O)cc2)c1`?
NR3A LBD binder: 10*; Lipid droplet: 4; aDG glyco act: 0; NPR2 activator: -7; GASC-1 inh: 13; GC-A act: -1

Results for O=C(Nc1ccc(O)cc1)c1ccc(NC(=O)c2cccs2)cc1 ?
NR3A LBD binder: 28*; Lipid droplet: -3; aDG glyco act: 0; NPR2 activator: -5; GASC-1 inh: -3; GC-A act: 2

What do the screens show for `O=C(Nc1ccc(-c2nc3ccc(NC(=O)c4cccs4)cc3[nH]2)cc1)c1cccs1`?
NR3A LBD binder: 30*; Lipid droplet: -8; aDG glyco act: 0; NPR2 activator: 0; GASC-1 inh: -7; GC-A act: 2

What do the screens show for `CC(C)NC(=O)Nc1cccc(Cl)c1`?
NR3A LBD binder: 0; Lipid droplet: -9; aDG glyco act: 0; NPR2 activator: -5; GASC-1 inh: -4; GC-A act: 3

What do the screens show for `C=CCN1C(=O)[C@H](CC(=O)NCc2ccc(OC)c(OC)c2)[C@@]2(C(=O)OCC)CCCC=C12`?
NPR2 activator: 4; GC-A act: -2

What do the screens show for `Nc1nc(/C=C/c2ccc(F)cc2)nc(-c2ccccc2O)n1`?
NR3A LBD binder: 16*; Lipid droplet: 19; aDG glyco act: 0; NPR2 activator: -3; GASC-1 inh: 0; GC-A act: 1

Results for Cc1cc(Cl)ccc1C(=O)C1CCCN(C(=O)CN2CCOC2=O)C1 (stereo not drawn) ?
NR3A LBD binder: 1; Lipid droplet: -5; aDG glyco act: 0; NPR2 activator: 8; GASC-1 inh: -5; GC-A act: 1

What do the screens show for `Cc1cc(C)cc(NS(=O)(=O)c2ccc(NC(=S)NC(=O)c3cccs3)cc2)c1`?
NR3A LBD binder: 24*; Lipid droplet: 34; aDG glyco act: 1; NPR2 activator: 2; GASC-1 inh: 14; GC-A act: -5

What do the screens show for `O=C(CSc1nc2ccccc2nc1N1CCCC1)Nc1ccc(F)cc1`?
NR3A LBD binder: -4; Lipid droplet: 48; aDG glyco act: 0; NPR2 activator: -3; GASC-1 inh: -7; GC-A act: -2

Results for COc1ccc(NC(=O)Nc2ccc(F)c(Cl)c2)cc1 ?
NR3A LBD binder: 31*; Lipid droplet: -5; aDG glyco act: 0; NPR2 activator: -1; GASC-1 inh: -1; GC-A act: 4

Results for COc1cccc2sc(NC(=O)c3ccc(Br)s3)nc12 ?
NR3A LBD binder: 11*; Lipid droplet: 7; aDG glyco act: 0; NPR2 activator: -4; GASC-1 inh: -3; GC-A act: 3

What do the screens show for `O=C(Nc1cccc(Cl)c1Cl)c1cc(S(=O)(=O)NCCc2ccccc2)ccc1F`?
NR3A LBD binder: 18*; Lipid droplet: -33; aDG glyco act: 0; NPR2 activator: 2; GASC-1 inh: -3; GC-A act: -6

How did Oc1ccccc1C=NNC(=S)NC1CC2C=CC1C2 (stereo not drawn) do in these assays?
aDG glyco act: 1; NPR2 activator: 5; GC-A act: -3

Results for O=c1[nH]c(/C=C2\C=Nc3ccccc32)c(O)n1Cc1ccccc1F ?
NR3A LBD binder: 10*; Lipid droplet: -68; aDG glyco act: 2; NPR2 activator: -3; GASC-1 inh: 2; GC-A act: 4

Results for COc1ccccc1NC(=S)N(Cc1ccccc1)Cc1ccccn1 ?
NR3A LBD binder: 13*; Lipid droplet: 10; aDG glyco act: 0; NPR2 activator: -6; GASC-1 inh: 6; GC-A act: -5

What do the screens show for `Cn1cnc([N+](=O)[O-])c1Sc1nc(N)nc2c1ncn2Cc1ccccc1`?
NR3A LBD binder: 0; aDG glyco act: 1; NPR2 activator: 44*; GC-A act: 36

Results for FC(F)(F)c1cc(CCN2C(=S)NC[C@@H]2c2ccccc2)cc(C(F)(F)F)c1 ?
NR3A LBD binder: 3; Lipid droplet: -20; aDG glyco act: 0; NPR2 activator: 0; GASC-1 inh: 0; GC-A act: 1

Results for CC(C)Oc1cccc(C(=O)Nc2nnc([C@H]3C[C@H](O)[C@@H](CO)O3)s2)c1 ?
aDG glyco act: 0; NPR2 activator: -2; GC-A act: -1

How did O=C1c2ccccc2C(=O)c2c1oc(C(F)(F)F)c2C(=O)c1ccccc1 do in these assays?
NR3A LBD binder: -15; aDG glyco act: 8.8*; NPR2 activator: 1; GASC-1 inh: -1; GC-A act: -3

What do the screens show for `O=C(Nc1ccc(OC(=O)c2ccco2)cc1)c1ccco1`?
NR3A LBD binder: -38; Lipid droplet: -33; aDG glyco act: 0; NPR2 activator: -1; GASC-1 inh: 0; GC-A act: 6

What do the screens show for `O=C(NCCS(=O)(=O)N1CCC2(CC1)OCCO2)c1ccc(F)cc1`?
NR3A LBD binder: -1; aDG glyco act: 0; NPR2 activator: 4; GASC-1 inh: -6; GC-A act: 4

How did CCOc1ccc(-c2cccc(NS(=O)(=O)c3cc([N+](=O)[O-])ccc3C)c2)nn1 do in these assays?
NR3A LBD binder: 11*; aDG glyco act: 0; NPR2 activator: -6; GASC-1 inh: 29; GC-A act: -2

Results for COC(=O)[C@]12C[C@H](CC(=O)NCc3cccs3)C(=O)N(Cc3ccccc3)C1=C[C@H](COCc1ccccc1)O[C@@H]2C ?
NPR2 activator: 5; GC-A act: -2

What do the screens show for `Cc1ccc(NC(=O)CS(=O)CC(=O)Nc2cnc3ccccc3c2)cc1Cl` (stereo not drawn)?
NR3A LBD binder: 32*; Lipid droplet: 16; aDG glyco act: 0; NPR2 activator: -7; GASC-1 inh: 4; GC-A act: -3
